According to the RNAGym collection of RNA variant scans (doi:10.1126/science.aae0568):
This sample holds only a part of the variants without activity.

B1: tRNA (parent)
chain: GUUCCGUUGGCGUAAUGGUAACGCGUCUCCCUCCUAAGGAGAAGACUGCGGGUUCGAGUCCCGUACGGAACG

Variants of: B1
Test: yeast fitness relative to wild type (ratio to wild type); higher = fitter; tRNA-Arg(CCU), competitive growth, 37 C, YPD
In short: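 Gene amplicons from the start population and from each of six end populations were read by 100-nucleotide paired-end sequencing. Those end populations came from pooled Saccharomyces cerevisiae strains carrying tRNA-Arg(CCU) gene variants at the native locus, competed in YPD at 37°C for 24 hours. Fitness relative to wild type was worked out from changes in genotype frequencies. Genotypes needed ≥ 100 starting reads, and estimates < 0.5 were set to 0.5.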

Compared with G6U, G6U A40G C49A C61G is lower in yeast fitness: 0.918 for the first, no more than 0.5 for the second.

First: G6U A40G C61A U64C
Second: G6U C62U
The yeast fitness of the first is lower: no more than 0.5 for the first, 0.831 for the second.

Going from G6U G18C C49G to G6U G44C, the yeast fitness rises from no more than 0.5 to 0.755.

Compared with G6U G63C, G6U G68C is higher in yeast fitness: 0.615 for the first, 0.794 for the second.

First: G6U U32A G56C
Second: G6U U35G A69U
The yeast fitness of the first is lower: no more than 0.5 for the first, 1.03 for the second.

U7A A14C A20G C66G and U7A A14C C30A A36G C62U G63A A70U cannot be ordered by yeast fitness: no more than 0.5 for the first, no more than 0.5 for the second.

Going from U7A A14C G25A C30G C49U to U7A A14G A65C, the yeast fitness rises from 0.557 to 0.662.

U7A A14G C31U G39C A40C A45U U47C G68C and U7A A14G G18C U54C cannot be ordered by yeast fitness: no more than 0.5 for the first, no more than 0.5 for the second.

U7A A14G U28G C30U and U7A A14U A20C U28C C46U G58A cannot be ordered by yeast fitness: no more than 0.5 for the first, no more than 0.5 for the second.

U7A A15C C27A C61G and U7A A15C C27A U47C G58C cannot be ordered by yeast fitness: no more than 0.5 for the first, no more than 0.5 for the second.

Compared with U7A A15G G18A, U7A A15G G23A is lower in yeast fitness: 0.669 for the first, 0.638 for the second.

First: U7A A15G G23A G25A A69C
Second: U7A A15G G23A G63C
The yeast fitness of the first is lower: no more than 0.5 for the first, 0.557 for the second.

Going from U7A A15U to U7A A15U C30G A42C U59A C60U, the yeast fitness falls from 0.587 to no more than 0.5.

U7A A15U G63A G67A and U7A A15U G67A cannot be ordered by yeast fitness: no more than 0.5 for the first, no more than 0.5 for the second.

U7A A20C A21G G23A A70U and U7A A20C A21G G23A G56A cannot be ordered by yeast fitness: no more than 0.5 for the first, no more than 0.5 for the second.

First: U7A A20C A69C
Second: U7A A20C G58A G63A
The yeast fitness of the first is higher: 0.609 for the first, no more than 0.5 for the second.

U7A A20C U26A and U7A A20G A40U cannot be ordered by yeast fitness: no more than 0.5 for the first, no more than 0.5 for the second.

First: U7A A20G C29A
Second: U7A A20G C29U A57C
The yeast fitness of the first is higher: 0.544 for the first, no more than 0.5 for the second.

U7A A20G C31U A57G A70C and U7A A20G C34A G44A C46U A70C cannot be ordered by yeast fitness: no more than 0.5 for the first, no more than 0.5 for the second.

U7A A20G C46G G63C G67C A69U and U7A A20G G23A U26G A65G C66G cannot be ordered by yeast fitness: no more than 0.5 for the first, no more than 0.5 for the second.

First: U7A A20U
Second: U7A A20U C55A C66U
The yeast fitness of the first is lower: 0.776 for the first, 0.894 for the second.

Going from U7A A21C A36G G68C to U7A A21C C29U A37G C55U A70U, the yeast fitness rises from no more than 0.5 to 0.55.

Compared with U7A A21C C31G, U7A A21C C33A A45U is higher in yeast fitness: no more than 0.5 for the first, 0.616 for the second.

First: U7A A21C C33A A45U A69U
Second: U7A A21G C30G A36G C46G A57U
The yeast fitness of the first is lower: no more than 0.5 for the first, 0.545 for the second.

U7A A21G C30G A36G C46G U54C A57U and U7A A21G C61G C66G cannot be ordered by yeast fitness: no more than 0.5 for the first, no more than 0.5 for the second.

Going from U7A A21G U28A C29U G58A to U7A A21U A45C, the yeast fitness falls from 0.598 to no more than 0.5.

U7A A36C A57C and U7A A36C G51C cannot be ordered by yeast fitness: no more than 0.5 for the first, no more than 0.5 for the second.

Compared with U7A A36C G56A, U7A A36U is higher in yeast fitness: no more than 0.5 for the first, 0.607 for the second.

U7A A36U C60A U64C and U7A A36U U64C cannot be ordered by yeast fitness: no more than 0.5 for the first, no more than 0.5 for the second.

First: U7A A37C G51A G67A
Second: U7A A37U C49U C55U A57C C61U
The yeast fitness of the first is lower: no more than 0.5 for the first, 0.934 for the second.

First: U7A A37U G50A U53C C62A A69U
Second: U7A A40C
The yeast fitness of the first is lower: no more than 0.5 for the first, 0.724 for the second.

Compared with U7A A40U, U7A A40U A45G C46U is lower in yeast fitness: 0.714 for the first, no more than 0.5 for the second.

Compared with U7A A42G, U7A A42G G68C is lower in yeast fitness: 0.655 for the first, no more than 0.5 for the second.

First: U7A A43U
Second: U7A A45C
The yeast fitness of the first is lower: 0.622 for the first, 0.737 for the second.

Compared with U7A A45C U47C C55U A65C A69C, U7A A57U is higher in yeast fitness: no more than 0.5 for the first, 0.572 for the second.

First: U7A A65U
Second: U7A A69U
The yeast fitness of the first is higher: 0.996 for the first, 0.759 for the second.

Going from U7A A70C to U7A C11A A21C C29U C49U, the yeast fitness falls from 0.817 to 0.544.

U7A C11A C30U U32A and U7A C11G A36U C49U cannot be ordered by yeast fitness: no more than 0.5 for the first, no more than 0.5 for the second.

Going from U7A C11G A40U A42C to U7A C11G C29U, the yeast fitness rises from no more than 0.5 to 0.555.

U7A C11G C60A and U7A C11U A36U G58C cannot be ordered by yeast fitness: no more than 0.5 for the first, no more than 0.5 for the second.

First: U7A C11U C30U U59A A69C
Second: U7A C11U C49A
The yeast fitness of the first is lower: no more than 0.5 for the first, 0.614 for the second.

U7A C11U G17C C30G A37C G48C G51A and U7A C11U U16A G25A cannot be ordered by yeast fitness: no more than 0.5 for the first, no more than 0.5 for the second.

U7A C22A A57C and U7A C22A C31G U32G A42G G52A C62A cannot be ordered by yeast fitness: no more than 0.5 for the first, no more than 0.5 for the second.

Going from U7A C22G C30U A37G to U7A C22G C30U A37G A70G, the yeast fitness rises from no more than 0.5 to 0.563.

U7A C22G C30U A37G C55A and U7A C22G C30U U32C A37G A70G cannot be ordered by yeast fitness: no more than 0.5 for the first, no more than 0.5 for the second.

Compared with U7A C22U, U7A C22U C66G G68C is lower in yeast fitness: 0.798 for the first, no more than 0.5 for the second.

U7A C22U U28A C29G C33A A42U A70U and U7A C24G C31U C55A cannot be ordered by yeast fitness: no more than 0.5 for the first, no more than 0.5 for the second.

U7A C24G C55G and U7A C24U C33A cannot be ordered by yeast fitness: no more than 0.5 for the first, no more than 0.5 for the second.

Compared with U7A C24U C46A, U7A C27A is higher in yeast fitness: 0.567 for the first, 0.665 for the second.

U7A C27A G50C and U7A C27G C34G U54A cannot be ordered by yeast fitness: no more than 0.5 for the first, no more than 0.5 for the second.

Compared with U7A C27G C34U, U7A C27U is higher in yeast fitness: no more than 0.5 for the first, 0.666 for the second.

Going from U7A C27U A69C to U7A C27U C29U, the yeast fitness falls from 0.649 to no more than 0.5.

Going from U7A C27U C29U G63A to U7A C27U U28C, the yeast fitness falls from 0.598 to no more than 0.5.

Going from U7A C29A G58A C61G A70U to U7A C29G, the yeast fitness falls from 0.665 to no more than 0.5.

Going from U7A C29G A36C to U7A C29G A36C C62A, the yeast fitness falls from 0.566 to no more than 0.5.

U7A C29G A70C and U7A C29G C34G A36G U54C A57G cannot be ordered by yeast fitness: no more than 0.5 for the first, no more than 0.5 for the second.

U7A C29G G50A U64C and U7A C29U C31A cannot be ordered by yeast fitness: no more than 0.5 for the first, no more than 0.5 for the second.

First: U7A C29U C31A A65C
Second: U7A C29U C61U G68C
The yeast fitness of the first is higher: 0.655 for the first, 0.582 for the second.

Compared with U7A C29U C62U, U7A C30A is higher in yeast fitness: no more than 0.5 for the first, 0.669 for the second.

U7A C30A G51A and U7A C30U C33U C46U G68U cannot be ordered by yeast fitness: no more than 0.5 for the first, no more than 0.5 for the second.

U7A C30U C46U C55G and U7A C30U G39A A40G G67A cannot be ordered by yeast fitness: no more than 0.5 for the first, no more than 0.5 for the second.

Going from U7A C31A to U7A C31U A40U, the yeast fitness falls from 0.634 to no more than 0.5.

U7A C31U A40U G67C and U7A C31U C34G cannot be ordered by yeast fitness: no more than 0.5 for the first, no more than 0.5 for the second.

Compared with U7A C33A A45C, U7A C33A A45C G68A is lower in yeast fitness: 0.54 for the first, no more than 0.5 for the second.

Compared with U7A C33U A42C U64C A70G, U7A C33U G51C is higher in yeast fitness: no more than 0.5 for the first, 0.559 for the second.

Compared with U7A C34A G56C, U7A C34A G56C A65G is lower in yeast fitness: 0.541 for the first, no more than 0.5 for the second.

Compared with U7A C34A G56C G68C, U7A C34G is higher in yeast fitness: no more than 0.5 for the first, 0.543 for the second.

First: U7A C34G A70U
Second: U7A C34G C62U G68C
The yeast fitness of the first is lower: no more than 0.5 for the first, 0.559 for the second.

U7A C34G G39A and U7A C34G U59G G68U cannot be ordered by yeast fitness: no more than 0.5 for the first, no more than 0.5 for the second.

U7A C34U A65G C66G and U7A C34U C49A cannot be ordered by yeast fitness: no more than 0.5 for the first, no more than 0.5 for the second.

U7A C34U C66G and U7A C46A C66A cannot be ordered by yeast fitness: no more than 0.5 for the first, no more than 0.5 for the second.

First: U7A C46G A70U
Second: U7A C46G C61U
The yeast fitness of the first is higher: 0.642 for the first, 0.601 for the second.

Compared with U7A C46G C66G, U7A C46U U59C C62G A65U is lower in yeast fitness: 0.547 for the first, no more than 0.5 for the second.

Compared with U7A C49A A69C, U7A C49U is higher in yeast fitness: no more than 0.5 for the first, 0.738 for the second.

Going from U7A C49U A65C to U7A C55A, the yeast fitness falls from 0.711 to 0.571.

Going from U7A C55G G58C to U7A C55U, the yeast fitness rises from no more than 0.5 to 0.555.

Going from U7A C60A to U7A C60G A70C, the yeast fitness falls from 0.577 to no more than 0.5.

Compared with U7A C61U, U7A C62A A69G A70G is lower in yeast fitness: 0.66 for the first, no more than 0.5 for the second.

Going from U7A C66U to U7A G9A C24A, the yeast fitness falls from 0.762 to no more than 0.5.

First: U7A G9A G17A C24A
Second: U7A G9A U13A
The yeast fitness of the first is lower: no more than 0.5 for the first, 0.6 for the second.

First: U7A G9A U13A G48A U54G C61A
Second: U7A G9C
The yeast fitness of the first is lower: no more than 0.5 for the first, 0.674 for the second.

First: U7A G9C A15G G23A U53A
Second: U7A G9C A40C
The yeast fitness of the first is lower: 0.505 for the first, 0.623 for the second.

U7A G9C A40C C62A and U7A G9C A40C U47C cannot be ordered by yeast fitness: no more than 0.5 for the first, no more than 0.5 for the second.

U7A G9C C24A A43U G52A gave a yeast fitness of no more than 0.5.
